The values below come from ChEMBL document CHEMBL3232919, “Imidazol-1-ylethylindazole voltage-gated sodium channel ligands are neuroprotective during optic neuritis in a mouse model of multiple sclerosis” (J Med Chem, 2014).

The structures appear in SMILES notation. Where only a bound is given, the exact number is not on record here.

The nature of data set [1]: Displacement of [3H]sipatrigine from Wistar rat brain synaptosomes voltage-gated sodium channel by liquid scintillation counting. Format: subcellular.
The species entered for data set [2] is Rattus norvegicus. As to the kind of experiment: Neuroprotective activity in oxygen/glucose deprivation-induced Wistar rat hippocampal slice assessed as inhibition of cell death by measuring ATP level at 50 uM. Format: functional.
Data set [3] is described as follows: Metabolic stability in rat liver microsomes assessed as drug turnover at 1 uM at 40 mins by LC-MS/MS analysis. Format: ADME. The following applies: read-out: Drug metabolism. Summed up:
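Compound at 1 μM was incubated (n=2) with pooled rat liver microsomes (0.25 mg protein/ml) at 37°C for 0 and 40 min. Reactions were stopped with acetonitrile containing an internal standard, and parent disappearance was measured by LC-MS/MS. Percentage turnover was taken from peak heights relative to the zero-time samples.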

For data set [4], the species on record is Rattus norvegicus. As to the kind of experiment: Neuroprotective activity in oxygen/glucose deprivation-induced Wistar rat hippocampal slice assessed as inhibition of cell death by measuring ATP level. Type of data set: functional.
For data set [5], the species on record is Rattus norvegicus. The data set can be described thus: Neuroprotective activity in oxygen/glucose deprivation-induced Wistar rat hippocampal slice assessed as inhibition of cell death by measuring ATP level at 3 uM. Format: functional.
The species entered for data set [6] is Rattus norvegicus. The data set can be described thus: Neuroprotective activity in oxygen/glucose deprivation-induced Wistar rat hippocampal slice assessed as inhibition of cell death by measuring ATP level at 30 uM normalized to tetrodotoxin. Type of data set: functional.
For data set [7], the species on record is Rattus norvegicus. The following applies: Wistar, 1 uM.

The compound `Cc1oncc1Cn1nc(-c2nc(CNC(=O)c3ccccc3)no2)c2ccccc21` came in with a half-maximal inhibitory concentration (IC50) in data set [1] of more than 2000 µM. In the data set filed under Rattus norvegicus [2], the inhibition at 50 µM stood at 19%.

The compound `Cc1cccc(C(=O)NCc2noc(-c3c4ccccc4nn3CCn3ccnc3)n2)c1` returned an IC50 in data set [1] of 2.5 µM. Also, the inhibition at 50 µM in the data set listed under Rattus norvegicus [2] is 41%.

For the compound `CC(C)(C)c1ccc(S(=O)(=O)NCc2noc(-c3nn(CCn4ccnc4)c4ccccc34)n2)cc1`, the half-inhibitory concentration (IC50) in data set [1] came to 4.4 µM. Moreover, in the data set listed under Rattus norvegicus [2], the inhibition at 50 µM amounted to 16%.

The compound `CC(=O)Nc1ccc(S(=O)(=O)NCc2noc(-c3c4ccccc4nn3CCn3ccnc3)n2)cc1` came in with an IC50 in data set [1] of 17 µM. The inhibition at 50 µM in the data set filed under Rattus norvegicus [2] is 25%. Further, in data set [3], the metabolised at 40 min, 1 µM was 54%.

In the case of `CC(C)(C)OC(=O)NCc1noc(-c2c3ccccc3nn2Cc2ccccn2)n1`, the IC50 in data set [1] stood at 23 µM. For the same compound, in the data set listed under Rattus norvegicus [2], the inhibition at 50 µM was found to be 42%.

In data set [1], `NCc1noc(-c2nn(-c3ccccn3)c3ccccc23)n1` returned an IC50 of 32 µM. The inhibition at 50 µM in the data set listed under Rattus norvegicus [2] is -11%.

Consider `CC(C)(C)OC(=O)NCc1noc(-c2nn(Cc3ccc(-n4cccn4)cc3)c3ccccc23)n1`, for which the IC50 in data set [1] was 617 µM. Moreover, the inhibition at 50 µM in the data set filed under Rattus norvegicus [2] came to 20%.

`NCc1noc(-c2nn(Cc3ccc4c(c3)OCO4)c3ccccc23)n1` displayed an IC50 in data set [1] of 2.1 µM. In the data set filed under Rattus norvegicus [2], the inhibition at 50 µM worked out at 44%.

With `NCc1noc(-c2nn(Cc3ccccc3)c3ccccc23)n1`, the 50% effective concentration (EC50) in the data set listed under Rattus norvegicus [4] came out at 35 µM.

The compound `O=C(NCc1noc(-c2nn(CCn3ccnc3)c3ccccc23)n1)c1cccc(OC(F)(F)F)c1` displayed a half-inhibitory concentration (IC50) in data set [1] of 1.5 µM. Also, the inhibition at 50 µM in the data set filed under Rattus norvegicus [2] is 37%. Also, the metabolised at 40 min, 1 µM in data set [3] was 78%.

In the case of `NCc1noc(-c2nn(Cc3ccc(-n4cccn4)cc3)c3ccccc23)n1`, the IC50 in data set [1] is 6.2 µM. Further, the inhibition at 50 µM in the data set listed under Rattus norvegicus [2] came to 26%.

In the case of `CN1CCN(c2ncc(-c3cc(Cl)cc(Cl)c3Cl)c(N)n2)CC1` [SIPATRIGINE], the inhibition at 3 µM in the data set listed under Rattus norvegicus [5] is 93%.

Regarding `COc1cccc(C(=O)NCc2noc(-c3c4ccccc4nn3CCn3ccnc3)n2)c1`, the half-inhibitory concentration (IC50) in data set [1] was 5 µM. For the same compound, the inhibition at 50 µM in the data set filed under Rattus norvegicus [2] was determined as 63%.

For `O=C(NCc1noc(-c2nn(CCn3ccnc3)c3ccccc23)n1)c1cccc2[nH]ccc12`, the IC50 in data set [1] was found to be 13 µM. Further, in the data set listed under Rattus norvegicus [2], the inhibition at 50 µM worked out at 52%.

For the compound `Cc1oncc1Cn1nc(-c2nc(CNC(=O)OC(C)(C)C)no2)c2ccccc21`, in data set [1], the concentration for half-maximal inhibition (IC50) is 339 µM. In addition, the inhibition at 50 µM in the data set listed under Rattus norvegicus [2] worked out at 39%.

Take `Nc1nnc(-c2cccc(Cl)c2Cl)c(N)n1` [LAMOTRIGINE]: the “inhibition (INH)” value in the data set filed under Rattus norvegicus [6] came to 33%.

In turn, `O=C(NCc1noc(-c2c3ccccc3nn2CCn2ccnc2)n1)c1cccc(F)c1F` displayed an IC50 in data set [1] of 3.6 µM. Moreover, the inhibition at 50 µM in the data set filed under Rattus norvegicus [2] was found to be 2%.

`O=C(NCc1noc(-c2c3ccccc3nn2CCn2ccnc2)n1)c1ccc2ccccc2c1` displayed a half-inhibitory concentration (IC50) in data set [1] of 0.4 µM. For the same compound, the inhibition at 50 µM in the data set listed under Rattus norvegicus [2] was 22%.

`NC1=N[C@H](O)[C@H]2[C@H]3O[C@]4(O)O[C@@H]([C@@H](O)[C@@]2(N1)[C@@H]4O)[C@]3(O)CO`: the inhibition in the data set filed under Rattus norvegicus [7] amounted to 100%.

The compound `CC(C)(C)OC(=O)NCc1noc(-c2c3ccccc3nn2CCc2cccs2)n1` yielded an IC50 in data set [1] of 166 µM. Besides, the inhibition at 50 µM in the data set listed under Rattus norvegicus [2] is 1%.

`Cc1ccccc1C(=O)NCc1noc(-c2c3ccccc3nn2CCn2ccnc2)n1`: the IC50 in data set [1] came to 2.9 µM. In addition, the inhibition at 50 µM in the data set filed under Rattus norvegicus [2] amounted to 62%.

Regarding `COc1ccc(C(=O)NCc2noc(-c3c4ccccc4nn3CCn3ccnc3)n2)cc1`, in data set [1], the IC50 came to 6.2 µM. The inhibition at 50 µM in the data set filed under Rattus norvegicus [2] worked out at 55%.

In data set [1], `O=S(=O)(NCc1noc(-c2nn(CCn3ccnc3)c3ccccc23)n1)c1ccc(Cl)cc1` showed a concentration for half-maximal inhibition (IC50) of 10 µM. In addition, in the data set filed under Rattus norvegicus [2], the inhibition at 50 µM is 21%.

Compound `O=S(=O)(NCc1noc(-c2c3ccccc3nn2CCn2ccnc2)n1)c1ccccc1` displayed an IC50 in data set [1] of 1.7 µM. Moreover, the inhibition at 50 µM in the data set filed under Rattus norvegicus [2] stood at 38%. Moreover, in data set [3], the metabolised at 40 min, 1 µM was 97%. Moreover, in the data set filed under Rattus norvegicus [4], the concentration for a half-maximal effect (EC50) was determined as 29.5 µM.

The compound `CC(C)(C)c1ccc(C(=O)NCc2noc(-c3nn(CCn4ccnc4)c4ccccc34)n2)cc1` yielded an IC50 in data set [1] of 1.2 µM. Also, the inhibition at 50 µM in the data set listed under Rattus norvegicus [2] was 40%.

Take `NCc1noc(-c2c3ccccc3nn2Cc2ccccc2)n1`: the inhibition at 50 µM in the data set listed under Rattus norvegicus [2] was found to be 57%.

`COc1cccc(S(=O)(=O)NCc2noc(-c3nn(CCn4ccnc4)c4ccccc34)n2)c1OC` registered an IC50 in data set [1] of more than 500 µM. For the same compound, the inhibition at 50 µM in the data set filed under Rattus norvegicus [2] came to 37%.

`O=C(NCc1noc(-c2c3ccccc3nn2CCn2ccnc2)n1)c1ccc2c(c1)OCO2`: in data set [1], the half-maximal inhibitory concentration (IC50) was 5 µM. Moreover, in the data set listed under Rattus norvegicus [2], the inhibition at 50 µM was 27%.

Compound `O=S(=O)(NCc1noc(-c2nn(CCn3ccnc3)c3ccccc23)n1)c1ccc(OC(F)(F)F)cc1` showed an IC50 in data set [1] of 4.9 µM. Also, in the data set listed under Rattus norvegicus [2], the inhibition at 50 µM turned out to be 0%.

`O=S(=O)(NCc1noc(-c2nn(CCn3ccnc3)c3ccccc23)n1)c1cccc(C(F)(F)F)c1` returned an IC50 in data set [1] of 2.1 µM. The inhibition at 50 µM in the data set filed under Rattus norvegicus [2] is 38%.

Take `COc1cccc(C(=O)NCc2noc(-c3c4ccccc4nn3CCn3ccnc3)n2)c1OC`: the IC50 in data set [1] was found to be 5.8 µM. The inhibition at 50 µM in the data set filed under Rattus norvegicus [2] is 88%. In addition, the EC50 in the data set listed under Rattus norvegicus [4] was 12.3 µM.

In turn, `CC(=O)Nc1ccc(C(=O)NCc2noc(-c3c4ccccc4nn3CCn3ccnc3)n2)cc1` yielded an IC50 in data set [1] of 59 µM. Besides, the inhibition at 50 µM in the data set listed under Rattus norvegicus [2] is -14%. Moreover, the metabolised at 40 min, 1 µM in data set [3] came out at 45%.

`O=C(NCc1noc(-c2c3ccccc3nn2CCn2ccnc2)n1)c1ccc(OC(F)(F)F)cc1` gave an IC50 in data set [1] of 0.7 µM. Further, the inhibition at 50 µM in the data set filed under Rattus norvegicus [2] worked out at 31%.

On to `O=C(NCc1noc(-c2c3ccccc3nn2Cc2ccccn2)n1)c1ccccc1`, for which the 50% inhibitory concentration (IC50) in data set [1] was 41 µM. The inhibition at 50 µM in the data set filed under Rattus norvegicus [2] was 58%.

As for `CC(C)(C)OC(=O)NCc1noc(-c2c3ccccc3nn2CCn2ccnc2)n1`, the IC50 in data set [1] is 15.5 µM. In the data set listed under Rattus norvegicus [2], the inhibition at 50 µM is 35%. Further, the metabolised at 40 min, 1 µM in data set [3] was 70%.

Turning to `NCc1noc(-c2c3ccccc3nn2Cc2ccccn2)n1`, the 50% inhibitory concentration (IC50) in data set [1] is more than 10000 µM. For the same compound, the inhibition at 50 µM in the data set filed under Rattus norvegicus [2] came to 25%.

`CC(C)(C)OC(=O)NCc1noc(-c2nn(-c3ccccn3)c3ccccc23)n1` registered a half-maximal inhibitory concentration (IC50) in data set [1] of 74 µM. Also, the inhibition at 50 µM in the data set listed under Rattus norvegicus [2] was determined as 18%.

In data set [1], `Cc1cc(C(=O)NCc2noc(-c3c4ccccc4nn3CCn3ccnc3)n2)ccc1[N+](=O)[O-]` gave a half-maximal inhibitory concentration (IC50) of 1.7 µM. The inhibition at 50 µM in the data set filed under Rattus norvegicus [2] turned out to be 43%.

In the case of `CC(C)(C)OC(=O)NCc1noc(-c2nn(CCn3ccnc3)c3ccccc23)n1`, the IC50 in data set [1] was 7.4 µM. Also, in the data set filed under Rattus norvegicus [2], the inhibition at 50 µM worked out at 56%.

For the compound `O=C(NCc1noc(-c2c3ccccc3nn2CCc2cccs2)n1)c1ccccc1`, the IC50 in data set [1] is more than 1000 µM. Moreover, the inhibition at 50 µM in the data set filed under Rattus norvegicus [2] was -2%.

As to `O=C(NCc1noc(-c2c3ccccc3nn2CCn2ccnc2)n1)c1ccc(Cl)cc1`, the IC50 in data set [1] came to 2.2 µM. For the same compound, in the data set filed under Rattus norvegicus [2], the inhibition at 50 µM is 42%.

In data set [1], `CC(C)(C)OC(=O)NCc1noc(-c2nn(Cc3ccc4c(c3)OCO4)c3ccccc23)n1` yielded a half-maximal inhibitory concentration (IC50) of 6 µM. The inhibition at 50 µM in the data set listed under Rattus norvegicus [2] is -3%.

In the case of `COc1cccc(C(=O)NCc2noc(-c3nn(CCn4ccnc4)c4ccccc34)n2)c1OC`, the IC50 in data set [1] was 7.1 µM. Also, the inhibition at 50 µM in the data set filed under Rattus norvegicus [2] came out at 69%.

In the case of `Cc1ccccc1S(=O)(=O)NCc1noc(-c2nn(CCn3ccnc3)c3ccccc23)n1`, the IC50 in data set [1] is 4.9 µM. In addition, the inhibition at 50 µM in the data set listed under Rattus norvegicus [2] was found to be 57%.

As to `COc1ccc(C(=O)NCc2noc(-c3nn(CCn4ccnc4)c4ccccc34)n2)c(OC)c1OC`, the IC50 in data set [1] turned out to be 5.3 µM. For the same compound, in the data set listed under Rattus norvegicus [2], the inhibition at 50 µM amounted to 37%.

`NCc1noc(-c2c3ccccc3nn2CCc2cccs2)n1` gave a 50% inhibitory concentration (IC50) in data set [1] of 0.6 µM. Also, the inhibition at 50 µM in the data set filed under Rattus norvegicus [2] stood at 36%.

In data set [1], `Cc1oncc1Cn1nc(-c2nc(CN)no2)c2ccccc21` came in with a half-maximal inhibitory concentration (IC50) of 15 µM. In the data set listed under Rattus norvegicus [2], the inhibition at 50 µM was 19%.

On to `COc1ccccc1C(=O)NCc1noc(-c2c3ccccc3nn2CCn2ccnc2)n1`, for which the IC50 in data set [1] is 7.1 µM. Moreover, the inhibition at 50 µM in the data set filed under Rattus norvegicus [2] is 54%.

Turning to `NCc1noc(-c2c3ccccc3nn2CCn2ccnc2)n1`, the IC50 in data set [1] is 14 µM. Further, the inhibition at 50 µM in the data set listed under Rattus norvegicus [2] came out at 8%. In addition, the metabolised at 40 min, 1 µM in data set [3] worked out at 57%.

On to `NCc1noc(-c2nn(CCn3ccnc3)c3ccccc23)n1`, for which the half-maximal inhibitory concentration (IC50) in data set [1] turned out to be 148 µM. For the same compound, the inhibition at 50 µM in the data set listed under Rattus norvegicus [2] is -2%.
